pEC50: −log10 of the molar value.
How the values were obtained:
[1] = Cytotoxicity against human HG23 cells after 48 hrs; format: cell-based; settings: read-out: TD50
Summary of the method: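 Replicon-harboring HG23 cells exposed to graded compound levels from 0 (mock-DMSO) to 320 µM for 48 h. Viability read with a commercial cell cytotoxicity assay kit, and the median toxic dose (TD50) was calculated from it.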

Norwalk virus = experiment: Antiviral activity against Norwalk virus infected in human HG23 cells assessed as inhibition of viral replication after 24 hrs by qRT-PCR; format: functional; settings: HG23, 24 h, read-out: ED50 (the source's name)
Summary of the method: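 HG23 cells (Norwalk virus replicon-bearing), one day old at 80–90% confluence, exposed to graded compound levels from 0 (mock-DMSO) to 10 µM. NV genome quantified by qRT-PCR; ED50 for genome levels taken at 24 h post-treatment. Values averaged over at least two independent experiments, mean ± standard deviation.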

pEC50 (Norwalk virus)	Structure (SMILES)	CC50 at 48 h [1]
–	O=S1(=O)N(CCN2CCOCC2)CCN1Cc1cccc(Oc2ccccc2)c1	49 µM
< 5.00	CCCCc1ccc(CN2CCNS2(=O)=O)cc1	–
< 5.00	O=S1(=O)NCCN1Cc1ccc(OC(F)(F)F)cc1	–
< 5.00	CC(C)Oc1ccc(CN2CCNS2(=O)=O)cc1	–
< 5.00	COC(=O)CN1CCN(Cc2cccc(Oc3ccccc3)c2)S1(=O)=O	–
5.01	COc1ccc(Cn2cc(CN3CCN(C(=O)OC(C)(C)C)S3(=O)=O)nn2)cc1	–
< 5.00	CCCc1ccc(CN2CCNS2(=O)=O)cc1	–
< 5.00	COC(=O)CCN1CCN(Cc2cccc(Oc3ccccc3)c2)S1(=O)=O	–
< 5.00	O=C(O)CCCN1CCN(Cc2cccc(Oc3ccccc3)c2)S1(=O)=O	–
< 5.00	COC(=O)c1ccc(CN2CCN(Cc3cccc(Oc4ccccc4)c3)S2(=O)=O)cc1	–
< 5.00	O=S1(=O)NCCN1CC1CCCN(Cc2ccccc2)C1 (configuration not stated)	–
< 5.00	O=S1(=O)NCCN1Cc1cccc(Cl)c1	–
< 5.00	O=S1(=O)NCCN1Cc1ccc(Cl)cc1	–
< 5.00	COc1cccc(CN2CCNS2(=O)=O)c1	–
< 5.00	O=C(O)CCCCCCN1CCN(Cc2cccc(Oc3ccccc3)c2)S1(=O)=O	–
5.02	CCCCOc1ccc(CN2CCNS2(=O)=O)cc1	–
< 5.00	O=S1(=O)NCCN1Cc1cccc(Oc2ccc(F)cc2)c1	98 µM
< 5.00	O=S1(=O)N(Cc2ccccc2)CCN1Cc1cccc(Oc2ccccc2)c1	–
5.01	CC(C)Cc1ccc(CN2CCNS2(=O)=O)cc1	–
5.24	O=S1(=O)NCCN1Cc1ccc(Oc2ccccc2)cc1	57 µM
< 5.00	COC(=O)CCCCCCN1CCN(Cc2cccc(Oc3ccccc3)c2)S1(=O)=O	–
5.01	O=S1(=O)NCCN1Cc1ccc(OCc2ccccc2)cc1	159 µM
< 5.00	CN1CCN(Cc2cccc(Oc3ccccc3)c2)S1(=O)=O	–

pEC50 (Norwalk virus)	Structure (SMILES)	CC50 at 48 h [1]
5.28	CCCOc1ccc(CN2CCNS2(=O)=O)cc1	96 µM
5.11	O=C(O)CN1CCN(Cc2cccc(Oc3ccccc3)c2)S1(=O)=O	48 µM
< 5.00	CCOc1ccc(CN2CCNS2(=O)=O)cc1	–
< 5.00	O=S1(=O)NCCN1Cc1cccc(O)c1	–
< 5.00	O=C(O)CCN1CCN(Cc2cccc(Oc3ccccc3)c2)S1(=O)=O	–
5.39	O=S1(=O)NCCN1Cc1cccc(Oc2ccccc2)c1	50 µM
< 5.00	COc1ccc(Cn2cc(CN3CCNS3(=O)=O)nn2)cc1	–
< 5.00	O=S1(=O)N(Cc2ccc(F)cc2)CCN1Cc1cccc(Oc2ccccc2)c1	–
5.01	COC(=O)CCCCN1CCN(Cc2cccc(Oc3ccccc3)c2)S1(=O)=O	46 µM
5.28	O=S1(=O)NCCN1Cc1cccc(OCc2ccccc2)c1	18 µM
< 5.00	NC(=O)CN1CCN(Cc2cccc(Oc3ccccc3)c2)S1(=O)=O	–
< 5.00	O=S1(=O)NCCN1Cc1cccc(OC(F)(F)F)c1	–
< 5.00	O=S1(=O)NCCN1Cc1cn(Cc2ccccc2)nn1	–
< 5.00	O=C(O)c1ccc(CN2CCN(Cc3cccc(Oc4ccccc4)c3)S2(=O)=O)cc1	–
5.37	O=S1(=O)N(CCN2CCCCC2)CCN1Cc1cccc(Oc2ccccc2)c1	9.8 µM
< 5.00	CC(C)(C)OC(=O)N1CCN(Cc2cn(Cc3ccccc3)nn2)S1(=O)=O	–
< 5.00	N#CCN1CCN(Cc2cccc(Oc3ccccc3)c2)S1(=O)=O	–
< 5.00	CSc1ccc(CN2CCNS2(=O)=O)cc1	–
< 5.00	CCN1CCN(Cc2cccc(Oc3ccccc3)c2)S1(=O)=O	–
5.21	O=C(O)CCCCN1CCN(Cc2cccc(Oc3ccccc3)c2)S1(=O)=O	100 µM
< 5.00	COc1ccc(CN2CCNS2(=O)=O)cc1	–
5.09	O=S1(=O)N(Cc2cccnc2)CCN1Cc1cccc(Oc2ccccc2)c1	53 µM
< 5.00	COC(=O)CCCN1CCN(Cc2cccc(Oc3ccccc3)c2)S1(=O)=O	–
